Source: ChEMBL document CHEMBL4602735, “Discovery of (1H-Pyrazolo[3,4-c]pyridin-5-yl)sulfonamide Analogues as Hepatitis B Virus Capsid Assembly Modulators by Conformation Constraint” (J Med Chem, 2020)
pEC50: −log10 of the molar value. Calls of active or inactive are those of the source. No cut-off for these calls is given here.

How the values were obtained:
Hepatitis B virus [1] = assay: Antiviral activity against HBV infected in human HepG2.2.15 cells assessed as reduction in viral DNA levels incubated for 6 days by PCR analysis; assay type: functional, organism-based; details: HepG2 2.2.15, 144 h
[2] = AUC in C57BL/6 mouse plasma at 20 mg/kg, iv measured from 5 mins to 24 hrs by HPLC analysis; assay type: ADME, organism-based; set-up: dose 20 mg/kg, time upper 24 hr, time lower 0.083 hr, route intravenous
Procedure, shortened: (§1)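 Male C57BL/6 mice, n=3. Dosing 20 mg/kg i.v. or 100 mg/kg p.o. of parent; prodrug p.o. at 100 or 200 mg/kg. The parent compound was measured in blood/plasma and in liver from 5 min onward. Readouts were Cmax, Tmax, t1/2, CL, AUC and oral bioavailability.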

Hepatitis B virus [3] = assay: Antiviral activity against HBV genotype D in hydrodynamic injection-based C57BL/6 mouse model of HBV infection assessed as inhibition of serum HBV DNA level at 50 mg/kg, po dosed twice daily for 7 days by real-time PCR analysis; assay type: functional, organism-based
Hepatitis B virus [4] = assay: Antiviral activity against HBV infected in human HepAD38 cells assessed as inhibition of intracellular viral RNA accumulation at 2 uM for 4 days by qPCR or qRT-PCR relative to control; assay type: functional, organism-based
Procedure, shortened: (§2)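 HepAD38 or HepG2.2.15 cells were treated at 2 µM for 4 days, with medium replaced every 2 days. Intracellular and extracellular DNA and RNA were quantified by qPCR or qRT-PCR, and HBeAg and HBsAg by ELISA. Results were compared with DMSO vehicle as mean ± SD, using a two-tailed t-test.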

Hepatitis B virus [5] = assay: Inhibition of HBsAg secretion in HBV infected human HepAD38 cells at 2 uM for 4 days by ELISA; assay type: functional, organism-based; procedure, shortened: as §2
Hepatitis B virus [6] = assay: Antiviral activity against multidrug-resistant HBV infected in human HepG2.1403F cells assessed as reduction in viral replication incubated for 6 days by PCR analysis; assay type: functional, organism-based; details: 144 h
Procedure, shortened: (§3)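 Wild-type HBV replication measured in HepAD38 and HepG2.2.15 cells, lamivudine/entecavir-resistant HBV in HepG2.A64 cells (rtL180M+rtT184L+rtM204V) and multidrug-resistant HBV in HepG2.1403F cells (rtL180M+rtM204V+rtS202G+rtN236T). Read-out is reduction of HBV DNA. EC50 is reported as mean ± SD.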

[7] = Selectivity index, ratio of CC50 for cytotoxicity in human HepAD38 cells assessed as induction of cell killing to EC50 for antiviral activity against HBV infected in human HepAD38 cells assessed as reduction in viral DNA levels incubated for 6 days by PCR analysis; assay type: toxicity, cell-based; details: read-out: Ratio CC50/EC50
[8] = Oral bioavailability in C57BL/6 mouse liver at 100 mg/kg measured from 5 mins to 24 hrs by HPLC analysis; assay type: ADME, organism-based; procedure, shortened: as §1
Hepatitis B virus [9] = assay: Antiviral activity against HBV infected in human HepG2.A64 cells containing reverse transcriptase L180M/T184L/M204V mutant assessed as reduction in viral replication incubated for 6 days by PCR analysis; assay type: functional, organism-based; details: HepG2.A64, 144 h; procedure, shortened: as §3
Hepatitis B virus [10] = assay: Antiviral activity against HBV genotype D in hydrodynamic injection-based C57BL/6 mouse model of HBV infection assessed as inhibition of HBV replication at 50 mg/kg, po dosed once daily for 7 days by real-time PCR analysis; assay type: functional, organism-based
Hepatitis B virus [11] = assay: Inhibition of HBsAg secretion in HBV infected human HepG2.2.15 cells at 2 uM for 4 days by ELISA; assay type: functional, organism-based; details: HepG2 2.2.15; procedure, shortened: as §2
[12] = Tmax in C57BL/6 mouse liver at 100 mg/kg, po measured from 5 mins to 24 hrs by HPLC analysis; assay type: ADME, organism-based
Procedure, shortened: (§4)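 Male C57BL/6 mice, single oral dose of prodrug at 100 or 200 mg/kg; blood and liver levels of the parent compound measured over time; N=3; Tmax taken from the concentration–time profiles.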

Hepatitis B virus [13] = assay: Antiviral activity against HBV infected in human HepG2.2.15 cells assessed as inhibition of intracellular viral RNA accumulation at 2 uM for 4 days by qPCR or qRT-PCR relative to control; assay type: functional, organism-based; details: HepG2 2.2.15; procedure, shortened: as §2
[14] = Clearance in C57BL/6 mouse at 20 mg/kg, iv measured from 5 mins to 24 hrs by HPLC analysis; assay type: ADME, organism-based; details: in vivo; procedure, shortened: as §1
[15] = Half life in C57BL/6 mouse at 20 mg/kg, iv measured from 5 mins to 24 hrs by HPLC analysis; assay type: ADME, organism-based; details: in vivo; procedure, shortened: as §1
[16] = AUC in C57BL/6 mouse liver at 100 mg/kg, po measured from 5 mins to 24 hrs by HPLC analysis; assay type: ADME, organism-based; set-up: time 0.083-24 hr, dose 100 mg/kg, route oral; details: in vivo; procedure, shortened: as §1
[17] = Intrinsic clearance in mouse liver microsomes; assay type: ADME, Microsome; details: read-out: CLH
[18] = Cytotoxicity in human HepG2 cells assessed as induction of cell killing; assay type: cell-based
[19] = Cmax in C57BL/6 mouse liver at 100 mg/kg, po measured from 5 mins to 24 hrs by HPLC analysis; assay type: ADME, organism-based; set-up: dose 100 mg/kg, route oral; details: in vivo; procedure, shortened: as §1
Hepatitis B virus [20] = assay: Antiviral activity against HBV genotype D in hydrodynamic injection-based C57BL/6 mouse model of HBV infection assessed as inhibition of liver HBV DNA level at 50 mg/kg, po dosed twice daily for 7 days by real-time PCR analysis; assay type: functional, organism-based
[21] = Cytotoxicity in human HepAD38 cells assessed as induction of cell killing; assay type: cell-based
Hepatitis B virus [22] = assay: Antiviral activity against HBV infected in human HepG2.2.15 cells assessed as inhibition of intracellular viral DNA accumulation at 2 uM for 4 days by qPCR or qRT-PCR relative to control; assay type: functional, organism-based; details: HepG2 2.2.15; procedure, shortened: as §2
[23] = Tmax in C57BL/6 mouse blood at 100 mg/kg, po measured from 5 mins to 24 hrs by HPLC analysis; assay type: ADME, organism-based; procedure, shortened: as §4
Hepatitis B virus [24] = assay: Antiviral activity against HBV genotype D in hydrodynamic injection-based C57BL/6 mouse model of HBV infection assessed as inhibition of serum HBV DNA level at 100 mg/kg, po dosed twice daily for 7 days by real-time PCR analysis; assay type: functional, organism-based
[25] = Drug level in C57BL/6 mouse liver at 100 mg/kg, po measured after 5 mins by HPLC analysis; assay type: ADME, organism-based; details: in vivo
[26] = AUC in C57BL/6 mouse plasma at 100 mg/kg, po measured from 5 mins to 24 hrs by HPLC analysis; assay type: ADME, organism-based; set-up: time upper 24 hr, dose 100 mg/kg, time lower 0.083 hr, route oral; procedure, shortened: as §1
[27] = AUC in C57BL/6 mouse liver at 20 mg/kg, iv measured from 5 mins to 24 hrs by HPLC analysis; assay type: ADME, organism-based; set-up: time lower 0.083 hr, dose 20 mg/kg, time upper 24 hr, route intravenous; details: in vivo; procedure, shortened: as §1
[28] = Cmax in C57BL/6 mouse blood at 100 mg/kg, po measured from 5 mins to 24 hrs by HPLC analysis; assay type: ADME, organism-based; set-up: dose 100 mg/kg, route oral; procedure, shortened: as §1
Hepatitis B virus [29] = assay: Antiviral activity against HBV infected in human HepAD38 cells assessed as reduction in viral DNA levels incubated for 6 days by PCR analysis; assay type: functional, organism-based; details: HePAD38, 144 h
Hepatitis B virus [30] = assay: Antiviral activity against HBV infected in human HepAD38 cells assessed as inhibition of intracellular viral DNA accumulation at 2 uM for 4 days by qPCR or qRT-PCR relative to control; assay type: functional, organism-based; procedure, shortened: as §2
[31] = Solubility in pH 6.8 phosphate buffer at 1 mg at 25 degC by HPLC analysis; assay type: physicochemical; details: BLD = below limit of detection
Procedure, shortened: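 Solubility determined in water or 0.067 M phosphate buffer at pH 5.8, 6.8 and 7.4. Values are reported in mg/mL; ND means below the detection limit.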

Hepatitis B virus [32] = assay: Antiviral activity against HBV genotype D in hydrodynamic injection-based C57BL/6 mouse model of HBV infection assessed as inhibition of liver HBV DNA level at 100 mg/kg, po dosed twice daily for 7 days by real-time PCR analysis; assay type: functional, organism-based
Hepatitis B virus [33] = assay: Antiviral activity against HBV infected in […] cells; assay type: functional, organism-based

In the case of `Cc1cc(Nc2nn(C3CC3)c3cnc(S(=O)(=O)N4CCC(O)CC4)cc23)ccc1F`, the pEC50 (Hepatitis B virus [1]) was 8.46, the AUC [2] was 2600 ng·h/mL and the Activity (Hepatitis B virus [3]) was “inactive”. For the same compound, the inhibition (Hepatitis B virus [4]) was “Active”, the inhibition (Hepatitis B virus [5]) was “inactive” and the pEC50 (Hepatitis B virus [6]) was 9.48. The selectivity ratio at 144 h [7] was over 2940, the bioavailability [8] was 12% and the pEC50 (Hepatitis B virus [9]) was 9.60. The Activity (Hepatitis B virus [10]) was “inactive”, the inhibition (Hepatitis B virus [11]) was “inactive” and the Tmax [12] was 30 min. The inhibition (Hepatitis B virus [13]) was “Active”, the clearance [14] was 2.33 mL/min and the half-life [15] was 37.8 min. The AUC [16] was 142 nmol·h/g, the microsomal CLint [17] was 10.3 µL/min/mg and the CC50 [18] was over 100000 nM. For the same compound, the Cmax [19] was 32 nmol/g, the Activity (Hepatitis B virus [20]) was “inactive” and the CC50 [21] was over 100000 nM. The inhibition (Hepatitis B virus [22]) was “Active”, the Tmax [23] was 30 min and the Activity (Hepatitis B virus [24]) was “inactive”. The Drug uptake [25] was over 10 nmol/g, the AUC [26] was 1580 ng·h/mL and the AUC [27] was 62 nmol·h/g. The Cmax [28] was 1190 nM, the pEC50 (Hepatitis B virus [29]) was 7.47 and the inhibition (Hepatitis B virus [30]) was “Active”. For the same compound, the solubility [31] was “Bld” and the Activity (Hepatitis B virus [32]) was “inactive”.

In the case of `CCC(C)NS(=O)(=O)c1ccc(F)c(C(=O)Nc2ccc(F)c(F)c2)c1` (stereo not drawn), the pEC50 (Hepatitis B virus [33]) was 6.52.
